Results published in paper PMC7063993 (ACS chemical neuroscience, 2019).

Tests used:
MN9D cells [1] = assay: Intracellular ROS levels by DCFH-DA in MN9D cells; type: cell-based, mouse
MN9D cells [2] = assay: Cellular uptake into MN9D cells; type: cell-based, mouse; conditions: for Concentration dependence of MN9D cell uptake: up to 100 μM (0-100 μM for 45 min for [3], [4], [5])
Outline: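 MN9D cells seeded at 0.25 x 10⁶ cells/well and grown 2–3 days to 70–80% confluency. Test compound in warm KRB-HEPES (pH 7.4) at 37 °C: 50 μM for 0–60 min (time course) or varying concentrations for 45 min. Cells washed in ice-cold buffer and pellets extracted with 0.1 M HClO₄. C18 reversed-phase HPLC-UV quantified against standard curves. Normalized to Bradford protein, time-zero readings subtracted.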

HepG2 cells [3] = assay: Intracellular ROS levels by DCFH-DA in HepG2 cells; type: cell-based, Human; conditions: 1 h
Outline: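 Cells in 12-well plates loaded with 10 μM DCFH-DA in KRB-HEPES for 1 h, then washed with ice-cold buffer. Exposed to test compound in the same buffer for 1 h at 37 °C. Harvested and lysed in 0.1 M Tris (pH 7.5) with 1% Triton X-100, then cleared by centrifugation. DCF fluorescence read at Ex/Em 488/524 nm and normalized to protein content.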

[4] = system: MN9D cell mitochondrial membrane potential; assay: Mitochondrial membrane potential; type: cell-based, mouse; conditions: 500 μM, 1 h of incubation, TMRM
Outline: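 MN9D cells on glass-bottomed plates loaded with 50 nM TMRM in KRB-HEPES for 45 min in the dark. Fluorescence (Ex/Em 543/573 nm) recorded from 15–20 ROIs every 5 s for 3 min as baseline. Test compound then added and recording continued every 15 s for 1 h. Background subtracted and ROI averages taken as membrane potential.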

[5] = Relative lipophilicity estimated by reverse phase HPLC retention times; type: physicochemical
[6] = Uptake into isolated intact MN9D cell mitochondria; parameters: species or system mouse; conditions: 50 μM, 45 min
dopaminergic MN9D cells = assay: MTT cell viability assay, MN9D cell toxicity; type: cell-based, mouse; conditions: Asc pre-treatment 30 min, 8 μM [3] or 40 μM [1], 18 h
Outline: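 MN9D cells in 96-well plates pretreated with ascorbate (0–500 μM) for 30 min at 37 °C. Then exposed to a fixed concentration of test compound with the same ascorbate level for 18 h at 37 °C. Read by MTT (A570 − A650) as % of controls. Parallel toxin-free wells at each ascorbate level subtracted to correct for MTT reduction by ascorbate.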

[7] = system: rat brain mitochondrial complex I; assay: Mitochondrial complex I; type: biochemical
MN9D cells [8] = assay: Chromatin condensation test for apoptosis; type: cell-based, mouse; conditions: 200 μM [1], 12 h, 300 nM DAPI
Outline: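 MN9D cells on glass-bottomed plates exposed to test compound for 12 h. Nuclear DAPI fluorescence (Ex/Em 358/461 nm) from chromatin condensation observed by fluorescence microscopy. Controls handled the same way without toxin.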

[9] = system: dopaminergic SH-SH5Y cells; assay: MTT cell viability assay, SH-SY5Y cell toxicity; type: cell-based; conditions: read-out: IC50 (SH-SH5Y cell toxicity)
Outline: (§1)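 Cells grown in 96-well plates to ~70–80% confluence. Medium replaced with DMEM containing test compound at varying concentrations, 18 h (12 h in one series) at 37 °C. MTT added for 2 h at 37 °C. Formazan dissolved in 50% DMF/20% SDS for 12 h at 37 °C and read as A570 minus A650. Viability expressed as % of untreated controls.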

HepG2 cells [10] = assay: MTT cell viability assay, HepG2 cell toxicity; type: cell-based, Human; conditions: same conditions/concentrations as MN9D experiments
Outline: as §1

| Compound | Concentration dependence of MN9D cell uptake (MN9D cells [2]) | Effect on intracellular ROS levels in HepG2 cells (HepG2 cells [3]) | Depolarization of MN9D cell mitochondrial membrane potential [4] | RT (relative lipophilicity, reverse phase HPLC retention time) [5] | Uptake into isolated intact MN9D mitochondria [6] | further results |
| --- | --- | --- | --- | --- | --- | --- |
| 4-(4′-methoxyphenyl-1-[2-(4-chlorophenyl)-propyl] pyridinium bromide [[3]] | concentration dependent and non-saturable | did not increase | drastically | 8.39 min | accumulate efficiently in intact mitochondria with comparable efficiency | Increase of intracellular ROS level from the baseline levels (MN9D cells [1]; MN9D cells, 100 μM, 1 h, DCFH-DA): 2.5–3.0 fold |
| 4-(4′-methoxyphenyl-1-[2-(4-fluorophenyl)-propyl]pyridinium bromide [[5]] | concentration dependent and non-saturable | did not increase | very weakly | 6.97 min | accumulate efficiently in intact mitochondria with comparable efficiency | Effect on intracellular ROS levels in MN9D cells (MN9D cells [1]; MN9D cells, up to 100 μM, 1 h, DCFH-DA): did not significantly increase |
| O=C1O[C@H]([C@@H](O)CO)C(O)=C1O [Asc, ascorbate, reference compound] |  |  |  |  |  | Effect on [1]-mediated ROS production in MN9D cells (MN9D cells [1]; Asc 0-2 mM pre-incubation 1 h, then 200 μM [1] for 5 h): effectively reduces; Effect on [1] and [3]-mediated MN9D cell death (dopaminergic MN9D cells): protects |
| C[n+]1ccc(-c2ccccc2)cc1 [MPP^+, 1-methyl-4-phenylpyridinium] |  |  |  |  |  | Relative percent inhibition of complex I ([7]; 100 μM, rat brain mitochondrial membranes): 12.5% |
| CC(=C[n+]1ccc(-c2ccccc2)cc1)c1ccccc1 [[1], N-(2-phenyl-1-propene)-4-phenyl-pyridinium] | non-saturable |  |  | 6.33 min |  | Time course of MN9D cell uptake (MN9D cells [2]; 50 μM, up to 1 h, 37°C): linear; Chromatin condensation (nuclear DAPI fluorescence) in MN9D cell death (MN9D cells [8]): associated with chromatin condensation; IC50 [9]: ~50 µM; Toxicity to HepG2 cells (HepG2 cells [10]): not significantly toxic |
| C=C(C)[C@H]1Cc2c(ccc3c2O[C@@H]2COc4cc(OC)c(OC)cc4[C@@H]2C3=O)O1 [rotenone] |  |  |  |  |  | Inhibition of ubiquinone dependent NADH oxidation activity of complex I ([7]; 10 μM, positive control, compared to control): more than 85% |
